Rows were chosen to be rich in hits. Some 3.4% of all compounds tested hit in one or more screens of this group.
E-sel inducer = induces E-selectin expression in human endothelial cells. P16581. HUVEC E-selectin immunofluorescence imaging; normalized: neutral wells 0, TNF-alpha wells 100. activation, % at 7.58 µM. 0.37% of 260,000 active. AID 686992;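 active = mean E-selectin-positive cell signal at least 10% of the positive control, reached in at least 60% of replicates, without over 20% cell loss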
Target sequence (P16581 whole entry, looked up): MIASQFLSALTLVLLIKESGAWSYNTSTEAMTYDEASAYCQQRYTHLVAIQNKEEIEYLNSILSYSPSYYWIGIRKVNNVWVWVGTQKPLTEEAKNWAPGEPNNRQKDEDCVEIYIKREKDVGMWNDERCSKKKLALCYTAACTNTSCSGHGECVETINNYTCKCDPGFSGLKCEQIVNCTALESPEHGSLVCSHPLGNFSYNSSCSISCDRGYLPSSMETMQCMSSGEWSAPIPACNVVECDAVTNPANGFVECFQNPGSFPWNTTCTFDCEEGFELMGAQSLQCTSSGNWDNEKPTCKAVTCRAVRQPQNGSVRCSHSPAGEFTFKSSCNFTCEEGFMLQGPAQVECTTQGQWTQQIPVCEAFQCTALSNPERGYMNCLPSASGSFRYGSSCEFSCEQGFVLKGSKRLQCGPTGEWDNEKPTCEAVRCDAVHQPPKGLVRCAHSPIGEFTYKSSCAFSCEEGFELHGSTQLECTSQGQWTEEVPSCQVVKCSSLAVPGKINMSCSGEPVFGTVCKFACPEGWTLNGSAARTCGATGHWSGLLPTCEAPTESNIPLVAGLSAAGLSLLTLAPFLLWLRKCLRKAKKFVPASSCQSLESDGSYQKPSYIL
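Assay system: HUVEC primary endothelial cells. Input: 3,000 HUVEC seeded per well. Doses: one compound dose added by pin transfer. Read-out basis: % PE-positive cells. Benchmarks: TNF-alpha high, DMSO low. Detection: immunofluorescence imaging. Buffer or medium: EGM-2, gelatin.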
SIRT5 block = sirtuin-5 (human) deacylase inhibition. Q9NXA8. inhibition, % at 15 µM. Purified SirT5, succinyl-peptide AMC, trypsin-coupled fluorescence. 1.1% of 330,000 active; in the data active = inhibition above about 15%
S100A4 inh HTS = inhibitors of human S100A4 binding to myosin IIA peptide; S100A4/TAMRA-MyoIIA peptide fluorescence polarization; 0.14% of 360,000 active; P26447; AID 652163; inhibition, % at 10.7 µM;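 active = mean inhibition of at least 70% across replicates, with every replicate also reaching that level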
Target sequence (P26447 whole entry, looked up): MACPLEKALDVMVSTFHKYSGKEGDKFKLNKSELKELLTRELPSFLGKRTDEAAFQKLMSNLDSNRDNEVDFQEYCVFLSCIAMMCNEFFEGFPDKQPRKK
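Material: human S100A4 monomer with TAMRA-labelled myosin IIA peptide; buffer or medium: HEPES pH 7.2 with CaCl2, KCl, NaCl, DTT, Triton; compound dosing: one concentration per compound; schedule: 5 min incubation before reading; benchmarks: neutral control DMSO, positive control TFP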
ERAP1 inh = blocks human ERAP1 aminopeptidase activity; Q9NZ08; recombinant ERAP1, Leu-AMC fluorescence, 60 min; inhibition, % at 10.7 µM; 0.15% of 340,000 active;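 active = mean replicate inhibition of at least 30%, or all replicates individually reaching that 30% level; inactive = mean below 30% and not every replicate reaching it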;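 also: 0% = neutral control wells and 100% = L-leucinethiol positive control wells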
Ecoli rRNA inh = inhibits bacterial ribosomal RNA function over humanized ribosomes; E. coli WT GFP vs humanized-ribosome RFP mutants, fluorescence, 24 h; active compounds read low; DMSO median 0, no signal -100; GFP signal change (wild-type ribosome), % (concentration not given with the values); 1.6% of 350,000 active; AID 720706;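 active = significant combined selectivity score with lowered wild-type GFP, culture density cut under 30%, mutant RFP and density less affected; inactive = any of these conditions unmet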
MLL AF4-AF9 inh = blocks AF4 peptide binding to human AF9. AID 651704. AlphaScreen, biotin-AF4 peptide binding to FLAG-AF9. inhibition, % at 10 µM. 0.47% of 350,000 active;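 active = every replicate reaching a set inhibition limit, whatever the replicate mean, cut at about 25% in these data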;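 also: 0% = plate neutral control median and 100% = total signal loss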
Numbers without * were called inactive; nt = not tested or not shown; + = active, no number.

SMILES | E-sel inducer | SIRT5 block | S100A4 inh HTS | ERAP1 inh | Ecoli rRNA inh | MLL AF4-AF9 inh
CC(C)NC(=O)N[C@@H]1CC[C@@H](CC(=O)NCc2ccc(Oc3ccccc3)cc2)O[C@H]1CO | -0.5 | 4.3 | 7.5 | -2.6 | -1.5 | -4.1
C[C@H]1CN([C@@H](C)CO)C(=O)c2cccc(NC(=O)Nc3ccc(C(F)(F)F)cc3)c2O[C@H]1CN(C)S(=O)(=O)c1ccc(F)cc1 | 0.0 | 15.6* | 4.3 | 0.5 | 1.5 | -0.2
O=C(NNC(=S)NC(=O)c1ccccc1[N+](=O)[O-])c1ccccc1[N+](=O)[O-] | nt | -3.4 | 1.2 | 2.1 | -25.6* | 10.9
Oc1ccccc1N=Cc1c(O)ccc2ccccc12 | 0.6 | 23.1* | -5.4 | 0.1 | -8.8 | -0.8
Cc1c(NC(=O)c2ccc(-c3ccc([N+](=O)[O-])cc3Cl)o2)c(=O)n(-c2ccccc2)n1C | nt | 6.9 | -2.3 | 4.5 | -22.4* | 1.7
COc1ccc(O)c(C(=O)c2cc(C#N)c(=O)n(-c3ccc(Cl)cc3)c2)c1 | -0.2 | -3.3 | -4.3 | nt | 1.4 | 29.2*
O=C1NN(c2ccccc2)C(=O)/C1=C/c1ccc(-c2ccc(Cl)c(C(=O)O)c2)o1 | 2.1 | 13.8 | 0.0 | 11.6 | -0.5 | 0.9
C[C@H](CO)N1C[C@H](C)[C@@H](CN(C)S(=O)(=O)c2cccs2)Oc2ccc(NS(=O)(=O)c3ccc(Cl)cc3)cc2C1=O | 1.3 | 2.0 | -6.4 | 4.2 | -5.4 | -1.2
O=C(CNCc1ccc(Cl)cc1)Nc1ccc(C(=O)N2CCCCC2)cc1 | nt | -0.1 | 3.2 | -5.5 | -20.5 | 0.9
CCN(CC)c1ccc(/C=N/NC(=S)NC)c(O)c1 | 1.5 | -3.6 | -11.6 | -0.1 | -6.6 | 13.8
C[C@H](CO)N1C[C@H](C)[C@H](CN(C)CC2CC2)Oc2ccc(NC(=O)C3CC3)cc2CC1=O | 0.2 | 4.4 | 14.9 | 0.7 | 2.4 | -0.3
CC[C@@H](C)[C@@H](CO[C@@H](Cc1ccccc1)C(=O)N[C@@H](CCS(C)(=O)=O)C(=O)OC(C)C)NCC(N)CS (some centres undefined) | nt | -2.3 | -5.8 | -1.5 | nt | 0.0
CCn1c(SCc2ccc(F)cc2)nc2c(c1=O)SCC2 | 3.5 | 5.6 | -3.8 | 2.2 | -30.9* | 5.5
CCOC(=O)c1c(-c2ccc(OC)cc2)csc1/N=C/N(C)C | -0.2 | -2.7 | -3.2 | 1.2 | -18.7 | 1.4
C[C@@H]1CN([C@@H](C)CO)C(=O)Cc2cc(NS(=O)(=O)c3cccs3)ccc2O[C@H]1CN(C)CC1CC1 | 0.1 | 2.3 | 12.0 | 0.9 | 4.3 | 0.5
COc1ccc(C#Cc2ccc3c(c2)O[C@@H](CN(C)S(=O)(=O)c2ccccc2F)[C@H](C)CN([C@@H](C)CO)S3(=O)=O)cc1 | 0.0 | 4.4 | -14.8 | nt | 4.3 | -1.0
CCOC1=C/C(=C/c2c(N)n3nc(S(=O)(=O)CC)sc3nc2=O)C=CC1=O | 7.2 | 8.7 | 0.3 | 6.5 | -6.2 | 0.0
O=C(Nc1ccc([N+](=O)[O-])cc1)NN1CCCCCC1 | 0.4 | nt | -3.7 | -3.2 | -1.6* | -3.5
C[C@@H](NC(=O)[C@@H]1[C@@H](CO)[C@@H]2Cn3c(cccc3=O)[C@@H]2N1S(C)(=O)=O)c1ccccc1 | -0.1 | 2.8 | 8.3 | 8.0 | 1.2 | -1.2
Cn1nc(C(F)(F)F)c2cc(C(=O)Nc3ccc(F)cc3)sc21 | nt | -0.3 | 6.7 | -3.1 | 1.0 | -3.7
Cc1noc(C)c1S(=O)(=O)N(C)C[C@H]1Oc2ccc(NS(C)(=O)=O)cc2CC(=O)N([C@@H](C)CO)C[C@H]1C | 27.8* | 3.7 | -5.8 | 1.8 | 2.1 | -2.0
CCCCNC(=O)N1CCN(c2ccccc2OCC)CC1 | 87.9* | 5.4 | 1.1 | 2.8 | 7.4 | -0.3
CC(C)(C)OC(=O)NOCC(=O)N(CC(=O)c1ccccc1)Cc1ccccc1 | -0.1 | 27.1* | 0.4 | -1.6 | -14.9 | nt
C[C@H](CCC(=O)O)[C@H]1CC[C@H]2[C@@H]3CC[C@@H]4C[C@H](O)CC[C@]4(C)[C@H]3C[C@H](O)[C@]12C | 0.1 | 1.2 | -2.7 | 12.2 | -13.6 | -5.8
O=C(C[C@@H]1CC[C@H]2[C@@H](COC[C@@H](O)CN2Cc2ccncc2)O1)NCC1CC1 | 0.2 | 1.1 | 3.6 | -1.9 | -2.7 | -1.5
SMILES | E-sel inducer | SIRT5 block | S100A4 inh HTS | ERAP1 inh | Ecoli rRNA inh | MLL AF4-AF9 inh
O=C(NCC[C@H]1CC[C@H](NC(=O)C2CC2)[C@H](CO)O1)c1cc(Cl)cc(Cl)c1 | -0.5 | -4.6 | -20.1 | 2.0 | -2.7 | -1.9
CCC(C)NC(=O)N1c2ccccc2Sc2ccccc21 (centres undefined) | 3.7 | -2.1 | 1.3 | 0.3 | -31.4* | 8.4
COc1ccc(OC)c(/C=N/NC(=O)c2[nH]nc3c2CCc2ccccc2-3)c1 | nt | -2.2 | -11.9 | 0.7 | 5.6 | -0.8
CCN(CC)CC(=O)Nc1sc(C)c(C)c1C(=O)c1ccc(C)cc1 | 1.7 | -1.1 | 0.5 | -3.2 | -23.9* | 19.6
N#C/C(=N\Nc1ccc(S(=O)(=O)N2CCCCCC2)cc1)C(N)=S | nt | 9.9 | 1.0 | 3.1 | -58.0 | 0.0
COc1ccc2c3c(n(C)c2c1)[C@@H](CO)N(CC1CC1)CC31CCN(C(=O)Nc2ccc(F)cc2F)CC1 | -0.3 | -3.3 | 11.8 | nt | -4.5 | nt
O=C(C[C@@H]1CC[C@H]2[C@@H](COC[C@H](O)CN2S(=O)(=O)c2ccc(F)cc2)O1)NCC1CCCCC1 | -0.1 | 4.7 | -24.6 | -2.1 | -2.3 | 36.1*
CC(=O)N(C)C[C@@H]1Oc2cc(Br)ccc2S(=O)(=O)N([C@H](C)CO)C[C@H]1C | -0.5 | 1.9 | -2.9 | -0.4 | 3.3 | -6.7
C[C@H]1CCCCO[C@H](CN(C)S(=O)(=O)c2ccc(F)cc2)[C@@H](C)CN([C@@H](C)CO)C(=O)c2cc(NS(=O)(=O)c3ccccc3)ccc2O1 | 0.2 | 3.6 | 113.4* | 2.0 | 1.6 | 2.3
COc1ccc(CCN2C(=O)C(Oc3ccccc3)C2c2ccc3c(c2)OCO3)cc1 (centres undefined) | 2.6 | nt | nt | nt | nt | nt
CC(Sc1nnc(-c2cccnc2)n1C)C(=O)N1CCOCC1 (centres undefined) | -0.1 | -1.4 | 2.8 | 30.5* | 18.4 | -0.3
Cc1cc(C(=O)NCC2CCCCC2)ccc1[N+](=O)[O-] | nt | 22.0* | -1.1 | -3.4 | 2.9 | -1.3
COc1ccc(CN(C)C[C@@H]2Oc3ccc(NC(=O)Nc4c(C)noc4C)cc3C(=O)N([C@H](C)CO)C[C@H]2C)cc1 | -8.3 | -7.9 | 15.5 | -4.4 | 1.8 | -1.8
COc1ccc(CNC(=O)C[C@H]2C[C@H]3c4cc(NC(=O)CN(C)C)ccc4O[C@H]3[C@@H](CO)O2)cc1 | 0.0 | 3.4 | 0.4 | -0.2 | 1.9 | -1.8
Cn1nc(C(F)(F)F)c2cc(C(=O)Nc3ccc(C(F)(F)F)cc3)sc21 | 3.0 | 1.0 | -4.7 | 6.3 | -39.2* | -2.8
CCCC[n+]1c(C)sc2cc(OC)ccc21 | nt | -4.0 | -21.7 | 35.4* | 5.7 | -15.2
C[C@H]1CN([C@@H](C)CO)C(=O)c2cccc(NC(=O)Nc3ccc(C(F)(F)F)cc3)c2O[C@@H]1CN(C)S(=O)(=O)c1ccc(F)cc1 | 1.2 | 13.0 | 5.7 | -7.9 | 0.6 | 0.7
